Experimental data published in ChEMBL document CHEMBL5058577, “EUbOPEN Chemogenomics Library 2 (Multiplex)” (2022).

System: U2OS
Assay: Multiplex assay against U2OS
Assay type: toxicity, cell-based
Conditions: human
Outline: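 Tubulin, mitochondrial-mass and membrane-permeability phenotypes are per cents of healthy-nucleus cells. Cells were gated by CellPathfinder machine learning into Hoechst high-intensity objects or normal cells, normal cells into healthy, pyknosed or fragmented nuclei, and pyknosed cells into mitotic or apoptotic. Before that, live cells stained at seeding with Hoechst33342, BioTracker Green Microtubule Cytoskeleton Dye, MitoTracker Red and Annexin V Alexa Fluor 680 were imaged on a CQ1 microscope at 37°C and 5% CO2 after compound addition.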

[1] = 12 h, 1 µM, compound concentration 1 uM, replicate 1
[2] = 12 h, 1 µM, compound concentration 1 uM, replicate 2
[3] = 12 h, 10 µM, compound concentration 10 uM, replicate 1
[4] = 12 h, 10 µM, compound concentration 10 uM, replicate 2
[5] = 24 h, 1 µM, compound concentration 1 uM, replicate 1
[6] = 24 h, 1 µM, compound concentration 1 uM, replicate 2
[7] = 24 h, 10 µM, compound concentration 10 uM, replicate 1
[8] = 24 h, 10 µM, compound concentration 10 uM, replicate 2
[9] = 48 h, 1 µM, compound concentration 1 uM, replicate 1
[10] = 48 h, 1 µM, compound concentration 1 uM, replicate 2
[11] = 48 h, 10 µM, compound concentration 10 uM, replicate 1
[12] = 48 h, 10 µM, compound concentration 10 uM, replicate 2

O=C(O)CCC/C=C\CC1C(O)CC(O)C1/C=C/C(O)COc1cccc(Cl)c1 (centres undefined) [CLOPROSTENOL]
Population Apoptotic (%) [1]: 77% | Population Fragmented Nuclei (%) [1]: 30% | Population Healthy Nuclei (%) [1]: 60% | Population Hoechst High Intensity Objects (%) [1]: 3% | Population Membrane Permeable-Phenotype (%) [1]: 2% | Population Mitochondria Different-Phenotype (%) [1]: 0% | Population Mitotic Cells (%) [1]: 22% | Population Normal (%) [1]: 96% | Population Pyknosed Nuclei (%) [1]: 9% | Population Tubulin-Different-Phenotype (%) [1]: 1% | Total Cell Count [1]: 201 | Population Apoptotic (%) [2]: 75% | Population Fragmented Nuclei (%) [2]: 11% | Population Healthy Nuclei (%) [2]: 82% | Population Hoechst High Intensity Objects (%) [2]: 0% | Population Membrane Permeable-Phenotype (%) [2]: 6% | Population Mitochondria Different-Phenotype (%) [2]: 3% | Population Mitotic Cells (%) [2]: 25% | Population Normal (%) [2]: 100% | Population Pyknosed Nuclei (%) [2]: 6% | Population Tubulin-Different-Phenotype (%) [2]: 2% | Total Cell Count [2]: 129 | Population Apoptotic (%) [3]: 92% | Population Fragmented Nuclei (%) [3]: 28% | Population Healthy Nuclei (%) [3]: 60% | Population Hoechst High Intensity Objects (%) [3]: 2% | Population Membrane Permeable-Phenotype (%) [3]: 8% | Population Mitochondria Different-Phenotype (%) [3]: 1% | Population Mitotic Cells (%) [3]: 7% | Population Normal (%) [3]: 97% | Population Pyknosed Nuclei (%) [3]: 10% | Population Tubulin-Different-Phenotype (%) [3]: 3% | Total Cell Count [3]: 272 | Population Apoptotic (%) [4]: 45% | Population Fragmented Nuclei (%) [4]: 9% | Population Healthy Nuclei (%) [4]: 81% | Population Hoechst High Intensity Objects (%) [4]: 0% | Population Membrane Permeable-Phenotype (%) [4]: 9% | Population Mitochondria Different-Phenotype (%) [4]: 6% | Population Mitotic Cells (%) [4]: 54% | Population Normal (%) [4]: 100% | Population Pyknosed Nuclei (%) [4]: 8% | Total Cell Count [4]: 131 | Population Apoptotic (%) [5]: 81% | Population Fragmented Nuclei (%) [5]: 24% | Population Healthy Nuclei (%) [5]: 63% | Population Hoechst High Intensity Objects (%) [5]: 1% | Population Membrane Permeable-Phenotype (%) [5]: 4% | Population Mitochondria Different-Phenotype (%) [5]: 2% | Population Mitotic Cells (%) [5]: 18% | Population Normal (%) [5]: 98% | Population Pyknosed Nuclei (%) [5]: 11% | Population Tubulin-Different-Phenotype (%) [5]: 2% | Total Cell Count [5]: 237 | Population Apoptotic (%) [6]: 75% | Population Fragmented Nuclei (%) [6]: 15% | Population Healthy Nuclei (%) [6]: 77% | Population Hoechst High Intensity Objects (%) [6]: 0% | Population Membrane Permeable-Phenotype (%) [6]: 6% | Population Mitotic Cells (%) [6]: 25% | Population Normal (%) [6]: 100% | Population Pyknosed Nuclei (%) [6]: 7% | Population Tubulin-Different-Phenotype (%) [6]: 4% | Total Cell Count [6]: 157 | Population Apoptotic (%) [7]: 90% | Population Fragmented Nuclei (%) [7]: 23% | Population Healthy Nuclei (%) [7]: 66% | Population Hoechst High Intensity Objects (%) [7]: 2% | Population Membrane Permeable-Phenotype (%) [7]: 7% | Population Mitochondria Different-Phenotype (%) [7]: 2% | Population Mitotic Cells (%) [7]: 10% | Population Normal (%) [7]: 97% | Population Pyknosed Nuclei (%) [7]: 10% | Population Tubulin-Different-Phenotype (%) [7]: 3% | Total Cell Count [7]: 306 | Population Apoptotic (%) [8]: 70% | Population Fragmented Nuclei (%) [8]: 11% | Population Healthy Nuclei (%) [8]: 82% | Population Hoechst High Intensity Objects (%) [8]: 0% | Population Membrane Permeable-Phenotype (%) [8]: 11% | Population Mitochondria Different-Phenotype (%) [8]: 4% | Population Mitotic Cells (%) [8]: 30% | Population Normal (%) [8]: 100% | Population Pyknosed Nuclei (%) [8]: 5% | Population Tubulin-Different-Phenotype (%) [8]: 4% | Total Cell Count [8]: 177 | Population Apoptotic (%) [9]: 89% | Population Fragmented Nuclei (%) [9]: 20% | Population Healthy Nuclei (%) [9]: 70% | Population Hoechst High Intensity Objects (%) [9]: 1% | Population Membrane Permeable-Phenotype (%) [9]: 2% | Population Mitochondria Different-Phenotype (%) [9]: 1% | Population Mitotic Cells (%) [9]: 10% | Population Normal (%) [9]: 98% | Population Pyknosed Nuclei (%) [9]: 8% | Population Tubulin-Different-Phenotype (%) [9]: 0% | Total Cell Count [9]: 344 | Population Apoptotic (%) [10]: 81% | Population Fragmented Nuclei (%) [10]: 11% | Population Healthy Nuclei (%) [10]: 81% | Population Hoechst High Intensity Objects (%) [10]: 0% | Population Membrane Permeable-Phenotype (%) [10]: 6% | Population Mitochondria Different-Phenotype (%) [10]: 3% | Population Mitotic Cells (%) [10]: 18% | Population Normal (%) [10]: 99% | Population Pyknosed Nuclei (%) [10]: 7% | Population Tubulin-Different-Phenotype (%) [10]: 2% | Total Cell Count [10]: 229 | Population Apoptotic (%) [11]: 91% | Population Fragmented Nuclei (%) [11]: 18% | Population Healthy Nuclei (%) [11]: 67% | Population Hoechst High Intensity Objects (%) [11]: 3% | Population Membrane Permeable-Phenotype (%) [11]: 6% | Population Mitochondria Different-Phenotype (%) [11]: 1% | Population Mitotic Cells (%) [11]: 8% | Population Normal (%) [11]: 96% | Population Pyknosed Nuclei (%) [11]: 14% | Population Tubulin-Different-Phenotype (%) [11]: 4% | Total Cell Count [11]: 396 | Population Apoptotic (%) [12]: 84% | Population Fragmented Nuclei (%) [12]: 12% | Population Healthy Nuclei (%) [12]: 82% | Population Hoechst High Intensity Objects (%) [12]: 2% | Population Membrane Permeable-Phenotype (%) [12]: 10% | Population Mitochondria Different-Phenotype (%) [12]: 2% | Population Mitotic Cells (%) [12]: 15% | Population Normal (%) [12]: 97% | Population Pyknosed Nuclei (%) [12]: 5% | Total Cell Count [12]: 246
